*1 amine or outer side, *2 acyl side, *3 side chain or, on linkers, in order; H or OH if unused. Where a SMILES comes first, the peptide text is derived from it. Bridges are numbered along the chain shown (N, C = ends). [ ]: non-standard residue; d: D form. The star is where a group is joined. Staurosporine = CO[C@@H]1[C@H](N(C)*)C[C@H]2O[C@]1(C)n1c3ccccc3c3c4c(c5c6ccccc6n2c5c31)C(=O)NC4; Suc = O=C(CCC(=O)[*:2])[*:1]; Dap = NC[C@H](N)C(=O)O; βAla = NCCC(=O)O

The text below walks through data of ChEMBL document CHEMBL1152541, “Staurosporine tethered peptide ligands that target cAMP-dependent protein kinase (PKA): optimization and selectivity profiling” (Bioorg Med Chem, 2009).

For experiment [1], the target named is Dual specificity mitogen-activated protein kinase kinase 1 (Homo sapiens) (UniProt Q02750). In words: Binding affinity to human MEK1 at 500 nM by cell-based competition binding assay relative to control in presence of DTT. The gist of the method: (§1)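 Kinase binding profile from a commercial panel of 90 kinases, run as a competitive binding assay. The panel was screened under reducing conditions of 7.5 mM DTT. Signal was compared with the untreated control.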

Experiment [2] addresses T1, Tyrosine-protein kinase ZAP-70 (Homo sapiens) (UniProt P43403).
T1 sequence (whole entry): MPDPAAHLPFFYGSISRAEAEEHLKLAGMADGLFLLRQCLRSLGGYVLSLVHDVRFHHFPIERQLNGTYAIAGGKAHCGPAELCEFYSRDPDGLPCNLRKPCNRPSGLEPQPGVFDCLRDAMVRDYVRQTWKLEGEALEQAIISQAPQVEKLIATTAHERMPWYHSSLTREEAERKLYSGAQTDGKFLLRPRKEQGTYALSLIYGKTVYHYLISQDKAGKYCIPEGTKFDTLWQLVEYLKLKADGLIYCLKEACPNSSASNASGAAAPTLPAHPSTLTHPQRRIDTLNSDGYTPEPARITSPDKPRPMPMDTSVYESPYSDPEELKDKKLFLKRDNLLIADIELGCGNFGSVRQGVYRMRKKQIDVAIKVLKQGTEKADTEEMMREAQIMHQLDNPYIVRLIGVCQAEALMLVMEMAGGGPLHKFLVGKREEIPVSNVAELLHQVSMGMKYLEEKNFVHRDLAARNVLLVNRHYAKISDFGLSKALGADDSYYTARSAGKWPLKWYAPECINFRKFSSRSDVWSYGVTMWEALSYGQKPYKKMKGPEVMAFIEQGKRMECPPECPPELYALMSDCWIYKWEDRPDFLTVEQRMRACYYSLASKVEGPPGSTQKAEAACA
In words: Ratio of staurosporine to compound binding affinity to human ZAP70 in presence of DTT.

Experiment [3] has as its target Receptor tyrosine-protein kinase erbB-2 (Homo sapiens) (UniProt P04626). In words: Binding affinity to human ERBB2 at 200 nM by cell-based competition binding assay relative to control in presence of DTT. A digest of the protocol:
(§2)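 Commercial (Ambit) competitive kinase-binding panel of 90 kinases measured the binding profile. Run under reducing conditions of 7.5 mM DTT. Binding is expressed relative to control.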

The target in experiment [4] is Phosphatidylinositol 4-phosphate 3-kinase C2 domain-containing subunit beta (Homo sapiens) (UniProt O00750). In words: Binding affinity to human PIK3C2beta at 200 nM by cell-based competition binding assay relative to control in presence of DTT.
Experiment [5] addresses Serine/threonine-protein kinase B-raf (Homo sapiens) (UniProt P15056). In words: Binding affinity to human BRAF at 200 nM by cell-based competition binding assay relative to control in presence of DTT. The gist of the method: (§3)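 Kinase binding profiling ran on a commercial (Ambit) competitive binding screen against a panel of 90 kinases. The screen used reducing conditions with 7.5 mM DTT. To withstand the DTT, the bivalent ligand was tested as its amide isostere, with the disulfide replaced. A staurosporine derivative carrying a 3 β-alanine linker was run as the reference compound.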

The target of experiment [6] is Tyrosine-protein kinase JAK2 (Homo sapiens) (UniProt O60674). Description: Binding affinity to human JAK2 kinase domain 2 at 200 nM by cell-based competition binding assay relative to control in presence of DTT. The gist of the method: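 Competition binding screen (Ambit) across a panel of 90 kinases, scoring test ligand displacement of each kinase's binding relative to control. The screen ran under reducing conditions with 7.5 mM DTT.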

The target of experiment [7] is Serine/threonine-protein kinase pim-3 (Homo sapiens) (UniProt Q86V86). In words: Binding affinity to human PIM3 at 200 nM by cell-based competition binding assay relative to control in presence of DTT.
The target in experiment [8] is Dual specificity mitogen-activated protein kinase kinase 1 (Homo sapiens) (UniProt Q02750). Description: Binding affinity to human MEK1 at 200 nM by cell-based competition binding assay relative to control in presence of DTT. A digest of the protocol: as §1
Experiment [9] concerns the target Receptor tyrosine-protein kinase erbB-4 (Homo sapiens) (UniProt Q15303). In words: Binding affinity to human ERBB4 at 50 nM by cell-based competition binding assay relative to control in presence of DTT. The gist of the method:
as §2

Experiment [10] concerns the target Serine/threonine-protein kinase 32C (Homo sapiens) (UniProt Q86UX6). Description: Binding affinity to human YANK3 at 50 nM by cell-based competition binding assay relative to control in presence of DTT.
Experiment [11] deals with Tyrosine-protein kinase ABL1 (Homo sapiens), P00519 [T315I]. In words: Binding affinity to human ABL1 T315I mutant at 50 nM by cell-based competition binding assay relative to control in presence of DTT. A digest of the protocol:
as §3

The target in experiment [12] is T2, Protein kinase C epsilon type (Homo sapiens) (UniProt Q02156).
T2 sequence (whole entry): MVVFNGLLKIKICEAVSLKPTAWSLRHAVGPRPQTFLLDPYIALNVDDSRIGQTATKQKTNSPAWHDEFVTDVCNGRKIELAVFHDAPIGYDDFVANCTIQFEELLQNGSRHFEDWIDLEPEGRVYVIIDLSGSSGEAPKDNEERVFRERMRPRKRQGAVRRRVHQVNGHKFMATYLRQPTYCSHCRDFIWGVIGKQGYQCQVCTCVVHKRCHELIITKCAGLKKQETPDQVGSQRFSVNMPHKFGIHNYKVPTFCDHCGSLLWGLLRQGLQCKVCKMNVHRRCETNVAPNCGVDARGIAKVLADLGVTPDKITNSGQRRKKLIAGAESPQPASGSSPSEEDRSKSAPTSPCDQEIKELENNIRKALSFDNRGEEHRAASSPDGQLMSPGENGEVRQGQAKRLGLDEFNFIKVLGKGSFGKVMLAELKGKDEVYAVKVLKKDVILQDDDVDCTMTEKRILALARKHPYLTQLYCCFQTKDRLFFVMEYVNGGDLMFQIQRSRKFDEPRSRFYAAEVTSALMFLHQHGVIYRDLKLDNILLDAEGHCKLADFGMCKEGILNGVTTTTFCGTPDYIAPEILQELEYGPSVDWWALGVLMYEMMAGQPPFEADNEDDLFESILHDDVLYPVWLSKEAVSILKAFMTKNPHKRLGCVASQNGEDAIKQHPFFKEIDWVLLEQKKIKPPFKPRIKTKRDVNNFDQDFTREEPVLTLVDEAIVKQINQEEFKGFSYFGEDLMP
Description: Binding affinity to human PRKCepsilon at 50 nM by cell-based competition binding assay relative to control in presence of DTT.

The target in experiment [13] is Serine/threonine-protein kinase PAK 2 (Homo sapiens) (UniProt Q13177). In words: Binding affinity to human PAK2 at 50 nM by cell-based competition binding assay relative to control in presence of DTT.
In experiment [14] the target is Epidermal growth factor receptor (Homo sapiens) (UniProt P00533). Description: Binding affinity to human EGFR at 50 nM by cell-based competition binding assay relative to control in presence of DTT. The gist of the method: as §2

Dual specificity mitogen-activated protein kinase kinase 1 (Homo sapiens), sequence (Q02750 whole entry): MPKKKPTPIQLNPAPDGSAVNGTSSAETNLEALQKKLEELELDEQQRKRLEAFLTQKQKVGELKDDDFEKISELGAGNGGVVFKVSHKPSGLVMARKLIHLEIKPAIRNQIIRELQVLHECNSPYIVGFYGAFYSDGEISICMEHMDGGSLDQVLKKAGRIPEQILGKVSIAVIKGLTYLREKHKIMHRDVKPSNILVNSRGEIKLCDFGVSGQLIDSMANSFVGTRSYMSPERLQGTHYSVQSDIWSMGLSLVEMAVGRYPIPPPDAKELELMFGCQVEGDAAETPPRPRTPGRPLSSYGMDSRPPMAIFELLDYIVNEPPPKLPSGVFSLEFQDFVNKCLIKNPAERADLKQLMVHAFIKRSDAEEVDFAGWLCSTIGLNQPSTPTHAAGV
Receptor tyrosine-protein kinase erbB-4 (Homo sapiens), sequence (Q15303 whole entry): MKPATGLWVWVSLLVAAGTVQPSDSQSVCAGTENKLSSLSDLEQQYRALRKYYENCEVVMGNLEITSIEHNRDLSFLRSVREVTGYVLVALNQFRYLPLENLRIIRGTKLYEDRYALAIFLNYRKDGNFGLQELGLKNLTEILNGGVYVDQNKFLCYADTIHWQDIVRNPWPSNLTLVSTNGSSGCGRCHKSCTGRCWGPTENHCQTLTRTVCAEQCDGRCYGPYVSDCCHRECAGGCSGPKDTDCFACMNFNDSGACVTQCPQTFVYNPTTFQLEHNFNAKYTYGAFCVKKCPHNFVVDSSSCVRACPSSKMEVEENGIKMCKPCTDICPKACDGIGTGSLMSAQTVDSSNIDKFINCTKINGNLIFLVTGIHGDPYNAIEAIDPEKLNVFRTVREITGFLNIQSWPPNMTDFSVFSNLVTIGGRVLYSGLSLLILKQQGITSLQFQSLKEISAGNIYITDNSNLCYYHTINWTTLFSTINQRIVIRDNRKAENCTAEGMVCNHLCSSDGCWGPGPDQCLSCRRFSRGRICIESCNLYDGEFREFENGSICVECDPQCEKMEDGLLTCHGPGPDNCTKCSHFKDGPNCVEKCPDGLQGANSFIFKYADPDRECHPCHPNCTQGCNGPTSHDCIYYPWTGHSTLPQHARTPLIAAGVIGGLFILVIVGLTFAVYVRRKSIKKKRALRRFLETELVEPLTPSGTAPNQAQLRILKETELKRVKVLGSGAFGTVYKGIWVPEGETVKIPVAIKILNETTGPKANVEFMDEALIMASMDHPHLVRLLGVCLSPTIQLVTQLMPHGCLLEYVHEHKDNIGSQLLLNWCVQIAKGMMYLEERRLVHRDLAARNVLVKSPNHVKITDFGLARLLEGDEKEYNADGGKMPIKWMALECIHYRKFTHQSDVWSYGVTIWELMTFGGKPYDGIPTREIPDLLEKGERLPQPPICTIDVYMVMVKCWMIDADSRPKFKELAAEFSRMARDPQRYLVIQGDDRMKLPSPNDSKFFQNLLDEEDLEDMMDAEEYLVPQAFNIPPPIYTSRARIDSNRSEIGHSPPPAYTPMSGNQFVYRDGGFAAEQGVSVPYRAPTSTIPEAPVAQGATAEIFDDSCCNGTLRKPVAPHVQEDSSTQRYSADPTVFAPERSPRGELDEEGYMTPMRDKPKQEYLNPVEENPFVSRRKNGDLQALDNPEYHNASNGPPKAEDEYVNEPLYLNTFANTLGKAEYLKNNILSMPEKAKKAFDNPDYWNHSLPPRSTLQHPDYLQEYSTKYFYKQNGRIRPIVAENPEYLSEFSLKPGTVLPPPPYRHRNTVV
Receptor tyrosine-protein kinase erbB-2 (Homo sapiens), sequence (P04626 whole entry): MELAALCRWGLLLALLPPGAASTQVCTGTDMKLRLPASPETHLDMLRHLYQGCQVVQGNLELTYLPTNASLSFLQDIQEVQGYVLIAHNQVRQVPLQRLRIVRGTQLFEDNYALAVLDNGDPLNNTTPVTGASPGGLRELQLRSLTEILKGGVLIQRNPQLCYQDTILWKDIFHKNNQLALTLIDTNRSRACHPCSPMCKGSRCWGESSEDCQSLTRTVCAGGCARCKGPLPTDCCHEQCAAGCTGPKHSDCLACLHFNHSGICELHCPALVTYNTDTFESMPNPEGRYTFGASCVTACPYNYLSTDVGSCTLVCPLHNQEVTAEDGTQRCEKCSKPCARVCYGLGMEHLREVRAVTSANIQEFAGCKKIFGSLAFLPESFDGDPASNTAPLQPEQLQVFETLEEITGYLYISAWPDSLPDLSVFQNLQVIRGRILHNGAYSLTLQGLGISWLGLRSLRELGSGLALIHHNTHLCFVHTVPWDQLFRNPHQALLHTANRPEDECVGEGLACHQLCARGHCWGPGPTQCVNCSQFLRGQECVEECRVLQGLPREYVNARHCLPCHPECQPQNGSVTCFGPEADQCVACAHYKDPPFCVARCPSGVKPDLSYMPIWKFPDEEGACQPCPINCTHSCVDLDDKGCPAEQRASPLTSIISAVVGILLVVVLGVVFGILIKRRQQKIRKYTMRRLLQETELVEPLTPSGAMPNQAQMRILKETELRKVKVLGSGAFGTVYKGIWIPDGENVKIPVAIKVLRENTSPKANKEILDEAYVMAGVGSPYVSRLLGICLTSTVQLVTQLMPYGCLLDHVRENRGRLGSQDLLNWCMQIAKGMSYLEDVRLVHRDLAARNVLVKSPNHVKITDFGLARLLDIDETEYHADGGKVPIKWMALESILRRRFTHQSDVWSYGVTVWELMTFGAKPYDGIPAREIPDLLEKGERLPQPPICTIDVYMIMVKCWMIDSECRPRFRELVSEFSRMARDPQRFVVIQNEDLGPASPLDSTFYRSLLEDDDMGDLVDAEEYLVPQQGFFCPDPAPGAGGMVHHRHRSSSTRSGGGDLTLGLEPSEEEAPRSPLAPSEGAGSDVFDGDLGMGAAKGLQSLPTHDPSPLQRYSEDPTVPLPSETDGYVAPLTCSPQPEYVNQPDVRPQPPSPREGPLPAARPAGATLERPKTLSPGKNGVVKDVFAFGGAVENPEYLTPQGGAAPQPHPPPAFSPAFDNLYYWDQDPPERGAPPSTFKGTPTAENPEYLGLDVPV
Phosphatidylinositol 4-phosphate 3-kinase C2 domain-containing subunit beta (Homo sapiens), sequence (O00750 whole entry, the tested form may be a part): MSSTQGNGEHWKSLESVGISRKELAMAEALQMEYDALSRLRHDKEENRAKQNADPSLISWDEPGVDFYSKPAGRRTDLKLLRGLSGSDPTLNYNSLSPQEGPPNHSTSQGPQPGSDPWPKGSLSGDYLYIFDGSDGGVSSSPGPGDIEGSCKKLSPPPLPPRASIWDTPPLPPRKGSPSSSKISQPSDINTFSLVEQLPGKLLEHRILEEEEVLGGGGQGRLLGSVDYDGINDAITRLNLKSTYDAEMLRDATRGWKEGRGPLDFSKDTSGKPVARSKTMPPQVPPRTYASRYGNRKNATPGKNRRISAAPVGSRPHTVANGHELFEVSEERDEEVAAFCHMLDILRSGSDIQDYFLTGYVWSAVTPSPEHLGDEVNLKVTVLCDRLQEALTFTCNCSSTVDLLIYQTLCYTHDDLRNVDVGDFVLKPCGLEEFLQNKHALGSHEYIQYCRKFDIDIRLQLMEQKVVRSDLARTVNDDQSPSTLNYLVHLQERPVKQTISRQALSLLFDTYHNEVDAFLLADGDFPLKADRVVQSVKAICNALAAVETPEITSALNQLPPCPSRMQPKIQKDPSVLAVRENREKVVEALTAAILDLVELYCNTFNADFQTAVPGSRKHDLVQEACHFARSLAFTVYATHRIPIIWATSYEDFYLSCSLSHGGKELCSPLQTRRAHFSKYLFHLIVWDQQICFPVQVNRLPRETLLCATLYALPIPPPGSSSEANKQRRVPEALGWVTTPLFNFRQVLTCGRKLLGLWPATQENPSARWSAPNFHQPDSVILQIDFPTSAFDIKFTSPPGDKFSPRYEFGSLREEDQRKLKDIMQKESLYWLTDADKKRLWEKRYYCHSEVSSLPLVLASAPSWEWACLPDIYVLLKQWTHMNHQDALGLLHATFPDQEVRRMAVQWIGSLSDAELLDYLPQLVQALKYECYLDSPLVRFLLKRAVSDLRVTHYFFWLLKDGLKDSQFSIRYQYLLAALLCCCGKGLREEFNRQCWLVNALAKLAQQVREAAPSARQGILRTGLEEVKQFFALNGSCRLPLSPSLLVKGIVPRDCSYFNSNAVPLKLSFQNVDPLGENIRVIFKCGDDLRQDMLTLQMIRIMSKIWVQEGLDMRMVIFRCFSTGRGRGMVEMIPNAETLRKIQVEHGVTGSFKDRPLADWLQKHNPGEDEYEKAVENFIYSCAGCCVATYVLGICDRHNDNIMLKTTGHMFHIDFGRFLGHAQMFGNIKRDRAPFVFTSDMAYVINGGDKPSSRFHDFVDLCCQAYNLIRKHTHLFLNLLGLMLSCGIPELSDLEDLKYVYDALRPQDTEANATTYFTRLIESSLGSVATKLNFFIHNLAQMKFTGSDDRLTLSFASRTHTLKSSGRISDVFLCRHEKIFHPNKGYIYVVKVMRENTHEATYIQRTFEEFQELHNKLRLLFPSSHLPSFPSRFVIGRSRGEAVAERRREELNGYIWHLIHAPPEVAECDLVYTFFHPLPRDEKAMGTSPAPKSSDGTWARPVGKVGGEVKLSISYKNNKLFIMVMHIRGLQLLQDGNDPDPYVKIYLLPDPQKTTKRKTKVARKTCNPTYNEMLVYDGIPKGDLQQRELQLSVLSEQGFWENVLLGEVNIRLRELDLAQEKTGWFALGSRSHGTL
Serine/threonine-protein kinase PAK 2 (Homo sapiens), sequence (Q13177 whole entry): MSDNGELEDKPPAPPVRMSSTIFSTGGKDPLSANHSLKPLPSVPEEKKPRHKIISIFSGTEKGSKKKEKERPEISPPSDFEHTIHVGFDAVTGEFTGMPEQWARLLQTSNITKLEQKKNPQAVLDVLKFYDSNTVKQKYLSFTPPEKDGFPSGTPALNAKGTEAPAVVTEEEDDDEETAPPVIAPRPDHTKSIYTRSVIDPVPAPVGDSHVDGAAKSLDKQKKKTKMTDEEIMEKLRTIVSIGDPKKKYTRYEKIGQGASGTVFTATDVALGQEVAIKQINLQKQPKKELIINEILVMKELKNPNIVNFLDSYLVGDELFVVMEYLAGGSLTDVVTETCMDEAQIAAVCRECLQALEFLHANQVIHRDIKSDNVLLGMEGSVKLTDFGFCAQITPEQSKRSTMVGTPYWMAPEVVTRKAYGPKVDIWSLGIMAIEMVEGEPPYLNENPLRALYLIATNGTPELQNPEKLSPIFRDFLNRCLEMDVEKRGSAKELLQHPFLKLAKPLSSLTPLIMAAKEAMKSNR

With `CO[C@@H]1[C@H](N(C)C(=O)CCC(=O)NCCC(=O)NCCC(=O)NCCC(N)=O)C[C@H]2O[C@]1(C)n1c3ccccc3c3c4c(c5c6ccccc6n2c5c31)C(=O)NC4`, the Activity in experiment [1] stood at 100%. Also, in experiment [2], the Selectivity ratio is 3.
On to `CO[C@@H]1[C@H](N(C)C(=O)CCC(=O)NCCC(=O)NCCC(=O)NCCC(=O)NCCC(=O)NCCC(=O)NCCC(=O)NCCC(=O)N[C@H]2CSSC[C@@H](C(=O)NCC(N)=O)NC(=O)CNC(=O)[C@H](Cc3ccccc3)NC(=O)[C@H](C(C)C)NC(=O)[C@H](CCCNC(=N)N)NC(=O)[C@H](Cc3ccccc3)NC(=O)[C@H](C(C)C)NC2=O)C[C@H]2O[C@]1(C)n1c3ccccc3c3c4c(c5c6ccccc6n2c5c31)C(=O)NC4` ({Staurosporine-Suc-βAla-βAla-βAla-βAla-βAla-βAla-βAla}-CVFRVFGCG-NH2; disulfide 1-8), for which the Activity in experiment [3] was found to be 100%; in experiment [4], 100%; in experiment [5], 100%; in experiment [6], 4%; in [7], 26%; in experiment [8] it was 100%.
Turning to `CO[C@@H]1[C@H](N(C)C(=O)CCC(=O)NCCC(=O)NCCC(=O)NCCC(=O)NCCC(=O)NCCC(=O)NCCC(=O)NCCC(=O)N[C@H]2CNC(=O)C[C@@H](C(N)=O)NC(=O)CNC(=O)[C@H](Cc3ccccc3)NC(=O)[C@H](C(C)C)NC(=O)[C@H](CCCNC(=N)N)NC(=O)[C@H](Cc3ccccc3)NC(=O)[C@H](C(C)C)NC2=O)C[C@H]2O[C@]1(C)n1c3ccccc3c3c4c(c5c6ccccc6n2c5c31)C(=O)NC4` ({Staurosporine-Suc-βAla-βAla-βAla-βAla-βAla-βAla-βAla}-[Dap]VFRVFGD-NH2; lactam 1-8), the Activity amounted to 100% in [9]; 100% in [10]; 100% in experiment [11]; 0% in experiment [12]; 72% in [13]; 87% in [14].
